# TRPC6 act: mouse TRPC6 channel activators, primary screen, cell-based, HEK293, membrane potential dye; B-score at 10 µM; HEK293-TRPC6 membrane potential dye fluorescence; stronger effect = higher value; AID 2550, 2010; 0.13% of 310,000 active;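 active means B-score of the integrated fluorescence ratio above library mean plus 3 SD, and starting fluorescence ratio within library mean plus 5 SD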;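 further: higher score means more depolarization so channel activation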
# TRPC6 inhibitor: mouse TRPC6 channel inhibitors, primary screen, cell-based, HEK293, membrane potential dye | Short transient receptor potential channel 6 (Mus musculus), Q61143 | ACh-evoked depolarization; stronger effect = lower value | B-score at 10 µM | 1.1% of 310,000 active | AID 2553, 2010;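 active means B-score under library mean minus 3 SD, initial fluorescence not abnormally high, positive integrated signal ratio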;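 further: B-score derived from integrated fluorescence ratio over the kinetic read; more negative B-score means stronger inhibition of depolarization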
# TRPC4 act: activators of mouse TRPC4 channel, primary screen, Fluo4 calcium, HEK293 TRPC4beta/mu-opioid cells | AID 2237, 2010 | Fluo4 calcium fluorescence; stronger effect = higher value | B-score at 10 µM | Short transient receptor potential channel 4 (Mus musculus), Q9QUQ5 | 0.49% of 310,000 active;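 active means B-score above 5 SD of library B-scores, and initial fluorescence ratio not above library mean plus 5 SD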;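 further: positive B-score marks a calcium rise read as TRPC4 activation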
#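 system = HEK293 cells stably co-expressing mouse TRPC4beta and mu-opioid receptor | schedule = Fluo4 dye loading 45 min at room temperature, 110 s recording | measure = B-scored integrated calcium fluorescence ratio | signal = Fluo4 calcium-sensitive dye fluorescence, kinetic, 1 Hz baseline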
# TRPC4 PAM: positive allosteric modulators of TRPC4, primary screen, cell-based, mouse TRPC4beta, HEK293 mu-opioid, Fluo-4 calcium; Short transient receptor potential channel 4 (Mus musculus), Q9QUQ5; DAMGO EC20, Fluo-4 Ca2+ flux; stronger effect = higher value; B-score at 10 µM; 0.42% of 310,000 active; AID 2227, 2009;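 active means B-score of calcium response area above 5 SD of library B-scores, with initial fluorescence ratio within 5 SD of library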;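 further: B-score of integrated fluorescence ratio over time as area under calcium response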
# TRPC4 inh: inhibitors of mouse TRPC4 channel, primary screen, Fluo4 calcium, HEK293 TRPC4beta/mu-opioid cells; Short transient receptor potential channel 4 (Mus musculus), Q9QUQ5; AID 2247, 2010; 0.39% of 300,000 active; DAMGO-evoked Fluo4 calcium flux; stronger effect = lower value; B-score at 10 µM;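 active means B-score over 3 SD under the library average, no early fluorescence shift, positive overall ratio signal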
#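 Assay system: HEK293 cells with stable TRPC4beta plus mu-opioid receptor expression; Probe or stimulus: DAMGO in two steps, submaximal then maximal; Dosing: single-point compound dosing; Measured by: Fluo4 calcium-dye fluorescence, kinetic read; Read-out basis: B score from integrated Fluo4 fluorescence ratio.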
# Kir21 inh: inhibitors of mouse Kir2.1 inward-rectifier potassium channel. HEK293-Kir2.1, FluxOR thallium flux fluorescence; stronger effect = lower value. B-score at 10 µM. 0.85% of 310,000 active;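 active means fluorescence ratio B-score at or below minus 3 SD of library scores, with starting-brightness B-score within 2 SD, cut at about -4.2 in these data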;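 further: channel flux triggered by added potassium and thallium sulfate stimulus; B-score of peak minus minimum fluorescence over baseline after thallium stimulus; more negative B-score means stronger Kir2.1 block with less thallium influx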
# Active calls of the source: *; i = inactive. Most compounds without a hit are left out; they make up all but 2.9% or so of the library.
SMILES,TRPC6 act,TRPC6 inhibitor,TRPC4 act,TRPC4 PAM,TRPC4 inh,Kir21 inh
O=C(COc1ccccc1)NCCc1cnc[nH]1,i,i,i,i,i,0.31
O=C1C2CCCN2C(c2cccnc2)N1c1ccc(Cl)c(Cl)c1 (centres undefined),i,i,i,i,i,-0.25
CN(C)C1(CNC(=O)Nc2ccc(Cl)c(Cl)c2)CCCCC1,i,i,91*,i,i,-2.2
N[C@@H](Cc1c[nH]c2ccccc12)c1nnc(SCc2ccc(Cl)cc2)o1,i,i,i,i,i,-5.2*
CCOc1cc(CNCCc2ccccc2F)ccc1OC,i,i,i,i,i,-0.07
COc1ccc(CNCCc2ccccc2F)c(OC)c1C,i,i,i,i,i,-5.5*
O=C1C2CCCN2C(c2ccncc2)N1c1ccc(Cl)c(Cl)c1 (centres undefined),i,i,i,11*,i,0
N=C1c2ccccc2CN1NC(=O)c1ccc(Br)cc1,i,i,i,i,i,-0.46
C[n+]1c(-c2ccccc2)cc(-c2ccc(O)cc2)cc1-c1ccccc1,i,i,i,i,i,-0.46
O=c1[nH]c(O)c(/C=C2\C=Nc3ccc(OCc4ccccc4)cc32)c(=O)[nH]1,i,i,i,i,i,0.07
CCC(C)C(NC(=O)CCCNC(=O)CCC(=O)OC1O[C@H]2OC3(C)CC[C@H]4[C@H](C)CCC(C1C)C24OO3)C(=O)O (some centres undefined),i,i,i,i,i,0.59
N#Cc1ccc(NC(=O)CN2C(=O)NC3(CCCC3)C2=O)cc1Cl,i,i,i,i,i,-2
O=C(c1cccc2ccccc12)C1CCCN(C2CCC2)C1 (centres undefined),i,i,i,10*,i,-1.6
O=S(=O)(c1ccc(F)cc1)N1CCCCC1c1cccnc1 (centres undefined),i,i,i,i,i,-4.9*
COc1ccc(C)cc1NC1=NC(C)(C)CS1,i,i,i,i,-6*,-0.88
CCn1cc(CN2CCCC(C(=O)c3cccc(OC)c3)C2)c(C)n1 (centres undefined),i,i,53*,i,i,0.03
Cc1nn(C)cc1/C=C1/CC2C3CC=C4CC(O)CCC4(C)C3CCC2(C)C1=O (centres undefined),i,i,i,10*,i,0.78
CN(C)C=C1C(=O)N(C2CCCCC2)C(=O)N(C2CCCCC2)C1=O,i,i,95*,i,i,-0.88
Clc1cccc(CNCCc2ccc3c(c2)OCO3)c1,i,i,i,i,i,0.85
COc1ccc(CCN)cc1O,i,i,43*,i,i,0.96
O=C1NC(=O)N(c2ccccc2)C(=O)/C1=C/c1ccc(Sc2ccccc2)o1,i,i,i,i,i,0
C[C@@H]1C[C@H]2OC(=O)C3(CO3)[C@H]2[C@H](O)[C@]2(C)C(=O)C3OC3[C@@H]12 (some centres undefined),i,i,i,i,i,-0.07
O=C(Nc1cccc(OC(=O)N2CCCCC2)c1)N1CCCCC1,i,i,i,i,i,-1.2
CC(Cc1ccccc1)[n+]1cc(/N=C(\N)[O-])on1 (centres undefined),i,i,i,i,i,-2.5
CCOC(=O)C(O)(c1ccc(NC(=S)NC(=O)c2ccc(Cl)cc2Cl)c(C)c1)C(F)(F)F (centres undefined),i,i,i,16*,i,0.52
SMILES,TRPC6 act,TRPC6 inhibitor,TRPC4 act,TRPC4 PAM,TRPC4 inh,Kir21 inh
COc1ccc(OC)c(NC2=NCCS2)c1,i,i,i,i,i,-0.64
CN1CCN(Cc2cc(C(C)(C)C)c(O)c(C(C)(C)C)c2)CC1,i,i,i,11*,i,0.59
CC[n+]1c(/C=C/C=C/c2ccc(N(C)C)cc2)sc2ccccc21,i,i,i,i,i,-4
C=C1C(=O)O[C@@H]2C[C@@H](C)[C@@H]3C=CC(=O)[C@@]3(C)[C@@H](O)[C@H]12,i,i,i,i,i,-4.3*
O=P(Nc1ccccc1Cl)(c1ccccc1)c1nc2c(s1)CCCC2 (centres undefined),i,i,i,14*,i,-0.39
COc1ccc(NC(=O)CN2CC=C(c3ccccc3)CC2)cc1S(=O)(=O)N1CCOCC1,i,i,i,i,i,-2.2
CCOC(=O)C(O)(c1ccc(NC(=S)NC(=O)c2ccc(Cl)cc2Cl)cc1)C(F)(F)F (centres undefined),i,i,i,13*,i,-0.14
Cc1nc(Cl)sc1C(=O)Nc1ccc2ccccc2c1,i,i,i,i,i,2.3
O=S(=O)(c1ccc(Cl)cc1)N1CCCCC1c1cccnc1 (centres undefined),i,i,i,i,i,-9*
COc1cc(/C=C/[N+](=O)[O-])ccc1O,i,i,i,i,i,-0.08
CCOC(=O)c1c(-n2c(C)cc(C=C3C(=O)NC(=S)NC3=O)c2C)sc2c1CCCC2,i,i,i,i,i,-4.8*
COc1cc(CNCCc2ccc3c(c2)OCO3)ccc1O,i,i,i,i,i,0.87
COc1ccc2c(c1O)[C@]13CCN(C)[C@H](C2)[C@@H]1CCC(=O)C3,i,i,114*,i,i,0.59
O=C(CCCc1ccccc1)NCCc1cnc[nH]1,i,i,143*,i,i,-0.45
COc1ccc(-n2c(CNCCc3ccc(C)cc3)nc3ccccc3c2=O)cc1,i,i,134*,i,i,-0.57
CC12CCC3C(CC=C4CC(O)CCC43C)C1C/C(=C\c1ccccc1F)C2=O (centres undefined),i,i,i,i,i,0.01
Cc1ccc(S(=O)(=O)N2CCCC2c2cccnc2)cc1 (centres undefined),i,i,i,i,i,-3.9
C=CCn1c(O)c(N=Nc2c(C)n(C)n(-c3ccccc3)c2=O)c(=O)[nH]c1=S,i,i,45*,i,i,-0.33
